Experimental findings from ChEMBL document CHEMBL1138232, “Optimization of naphthalimide-imidazoacridone with potent antitumor activity leading to clinical candidate (HKH40A, RTA 502)” (J Med Chem, 2007) are described below.

Some results are limits rather than exact numbers.

The test system of one data set is HT-29. Put plainly: Growth inhibition of human HT29 cells after 5 days by MTT assay. It is filed as functional. Conditions: HT-29, 120 h. The method in brief:
(§1)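 MTT assay after 5 day continuous exposure. GI50, TGI and LC50 calculated from the MTT data. Means ± SD of at least three independent experiments; coefficients of variation 10-20%. Compounds used as tri(methanesulfonate) salts.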
In general terms: Tetrazolium dyes change colour on reduction, which living cells bring about.

Data set [1] in a line: Growth inhibition of human Hep3B cells after 5 days by MTT assay. Conditions: 120 h. The class given is functional, Hep 3B2. In outline: as §1
The test system of data set [2] is HCT-116. Put plainly: Cell cycle arrest in HCT116 cells assessed as accumulation at G2/M phase at 50 nM after 72 hrs. It is filed as functional, Homo sapiens. In outline:
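HCT116 cells exposed to 50 nM drug for 72 h, then cell-cycle distribution analysed. Sub-G1, G1, S and G2/M fractions reported as percent of cells, with untreated control cells for comparison.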

Data set [3] is described as follows: Drug level in F344 rat plasma at 20 mg/kg, iv after 4 hrs. It is filed as ADME, organism-based. On the set-up: dose 20 mg/kg, route intravenous. In outline: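 Single i.v. dose of 20 mg/kg to ncr nu/nu mice and an F344 rat. Plasma concentrations followed over time and fitted by nonlinear regression to give distribution and elimination phases, AUC and apparent volumes of distribution. Detection limit 50 nM.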

Data set [4] deals with HCT-116. Put plainly: Antitumor activity against human HCT116 cells after 48 hrs. The class given is functional. The settings on record: HCT-116, 48 h. The method in brief:
(§2)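 Tested in the NCI 60 human tumour cell line screen, with continuous drug exposure for 48 h. Values include LC50 derived from the screen.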

The subject of the next data set is SK-OV-3. Put plainly: Antitumor activity against human SK-OV-3 cells after 48 hrs. The class given is functional. The settings on record: SK-OV-3, 48 h. In outline:
as §2

For a further data set, the system named is TK-10. Briefly: Antitumor activity against human TK10 cells after 48 hrs. It is filed as functional. Conditions: TK-10, 48 h. In outline:
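NCI 60 human tumour cell line screen; 48 h continuous drug exposure. Compounds tested as tri(methanesulfonate) salts, soluble in water and dilute buffers. Dilute solutions are light-sensitive and adsorb to glass or quartz.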

Where [5] appears, read: read-out: LC50 (the source's name).
[6] abbreviates: read-out: Log LC50 (the source's name) (converted).

Broadly, the GI50 is the concentration that inhibits growth by half. The term TGI denotes the concentration at which net growth stops. For the compound `COc1ccc2c(c1)c(=O)c1c(NCCCN3CCN(CCCN4C(=O)c5cccc6cc([N+](=O)[O-])cc(c56)C4=O)CC3)ccc3ncn2c31.CS(=O)(=O)O`, the 50% growth inhibitory concentration (GI50) in the data set with HT-29 was 1 nM; in data set [1], 2.5 nM; with HCT-116 [4], 0.407 nM; in the data set with SK-OV-3, 151 nM; with TK-10 it was 13.5 nM. The CC50 with HT-29 (setting [5]) was 80 nM; in data set [1] (setting [5]), 50 nM; with HCT-116 [4] (setting [6]) it was 214 nM; in the data set with SK-OV-3 (setting [6]), over 1000 nM; with TK-10 (setting [6]), over 1000 nM. Also, the Activity in the data set with HCT-116 [2] was found to be 27.1%. Moreover, in data set [3], the concentration at 4 h turned out to be 90 nM. The figures for the TGI in the data set with HCT-116 [4] (read-out: Log TGI (converted)), with SK-OV-3 (read-out: Log TGI (converted)) and with TK-10 (read-out: Log TGI (converted)) were 15.1 nM, over 1000 nM and over 1000 nM, respectively.
